Assay outcomes (PubChem BioAssay)
An excerpt weighted towards active compounds, which were near 2.3% of everything screened.
STEP block – STEP phosphatase inhibitors, primary screen, biochemical, fluorescence intensity, uHTS; inhibition, % at 20 µM; 0.25% of 360,000 active; AID 588621, 2011; recombinant STEP, OMFP fluorogenic substrate;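 active = inhibition at 20 µM, scaled per plate between control wells, above about 37%, limit read from the data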
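Assay system: isolated STEP enzyme / Timing: 20 min at room temperature, dark / Doses: 20 µM, 1% DMSO / Technique: fluorescence intensity, excitation 480 nm, emission 540 nm / Reagent: fluorogenic phosphatase substrate OMFP at 25 µM final / Measure: percent inhibition scaled to no-enzyme and uninhibited-enzyme controls, plate-pattern corrected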
LMPTP inh – LMPTP phosphatase inhibitors, primary screen, biochemical, fluorescence intensity, uHTS; Low molecular weight phosphotyrosine protein phosphatase (Homo sapiens), P24666; recombinant LMPTP-A, OMFP fluorogenic substrate; inhibition, % at 20 µM; 0.22% of 360,000 active; AID 651560, 2012;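 active = compounds that cut the enzyme signal by at least half of the control window in the single-dose screen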
Target sequence (P24666 whole entry, looked up): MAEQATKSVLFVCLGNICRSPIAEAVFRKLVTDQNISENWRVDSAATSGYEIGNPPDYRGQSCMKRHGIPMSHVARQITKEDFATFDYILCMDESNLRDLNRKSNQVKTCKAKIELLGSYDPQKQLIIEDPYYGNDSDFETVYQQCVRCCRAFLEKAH
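Buffer or medium: Bis-Tris pH 6.0, DTT, detergent; Assay system: LMPTP-A enzyme; Quantity: 0.625 nM enzyme; Detection: endpoint fluorescence intensity; Times: 50 min dark incubation at room temperature; Controls: substrate-only low control, DMSO enzyme-plus-substrate high control; Doses: single 20 µM dose; Read-out: percent inhibition versus substrate-only and uninhibited controls; Reagent: 400 µM OMFP.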
DNMT1 block – human DNMT1 methyltransferase inhibitors, primary screen, biochemical, molecular beacon, fluorescence, HinP1I cleavage, uHTS | inhibition (reported as % activation of signal), % at 10 µM | 0.83% of 360,000 active; in the data active = inhibition above about 50%
SUMO1 PPI mod – modulators of SUMO1 protein-protein interactions, primary screen, biochemical, uHTS; 0.33% of 360,000 active; inhibition, % at 20 µM; SUMO1 binding to a labelled peptide, TR-FRET, 1 h; Small ubiquitin-related modifier 1 (Homo sapiens), P63165; in the data active = inhibition above about 37%
Target sequence (P63165 whole entry, looked up): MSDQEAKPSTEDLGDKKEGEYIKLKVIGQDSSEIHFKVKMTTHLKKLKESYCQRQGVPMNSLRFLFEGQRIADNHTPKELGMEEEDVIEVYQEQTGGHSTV
Rpn11 inh – Rpn11 (PSMD14) deubiquitinase inhibitors, primary screen, biochemical, fluorescence polarization, uHTS; 26S proteasome non-ATPase regulatory subunit 14 (Homo sapiens), O00487; human 26S proteasome, Ub4-pepOG fluorescence polarization; 20S core pre-blocked with epoxomicin; inhibition, % at 20 µM; 0.59% of 360,000 active; AID 588493, 2011;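 active = inhibition at 20 µM, scaled to each plate's controls, above about 33%, limit read from the data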
Scp-1 inhibitor – Scp-1 phosphatase inhibitors, primary screen, biochemical, colorimetric, uHTS; Recombinant Scp1, phosphopeptide, malachite green phosphate absorbance; inhibition, % at 20 µM; 0.88% of 340,000 active; AID 493091, 2011;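 active = inhibition above about 50% at 20 µM, limit read from the data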
Target sequence (Q9GZU7 76-261 limits assumed): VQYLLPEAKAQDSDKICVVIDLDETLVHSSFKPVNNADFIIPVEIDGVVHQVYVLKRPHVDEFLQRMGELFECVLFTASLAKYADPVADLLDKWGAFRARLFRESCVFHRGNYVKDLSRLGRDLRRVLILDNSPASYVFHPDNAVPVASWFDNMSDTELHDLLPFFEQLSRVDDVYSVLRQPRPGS
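assay system = SCP-1 phosphatase catalytic domain, residues 76-261 | buffer or medium = 50 mM Tris acetate pH 5.5, 0.005% Tween-20, 10 mM MgCl2 | incubation = enzyme reaction 45 min at room temperature, colour 5 min, stabilisation 30 min | signal = Phosphate-binding colour reagent, absorbance read at 630 nm | measure = % inhibition at 20 µM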
Scp1 confirm – Scp-1 phosphatase inhibitors, retest, confirmation, biochemical, colorimetric, single concentration. shares compounds with Scp-1 inhibitor. recombinant SCP-1 catalytic domain, phosphate release, malachite green absorbance. inhibition, % at 20 µM. 61% of 2,500 active
MG interference – colorimetric readout interference by compounds, confirmation, artefact control for Scp-1 inhibitor project, biochemical, single concentration; Colorimetric interference counterscreen, malachite green absorbance 630 nm; 2,500 tested, under 10 active; AID 540313, 2011; apparent inhibition (interference), % at 20 µM; shares compounds with Scp-1 inhibitor;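 note: compounds added after enzyme reaction finished so only phosphate colour detection is probed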
Scp1 DSF – Scp-1 binding by thermal shift, confirmation, orthogonal assay for Scp-1 inhibitor project, biophysical, differential scanning fluorimetry. shares compounds with Scp-1 inhibitor. Recombinant SCP1, Sypro Orange thermal shift Tm. thermal shift relative to vanadate control, % at 40 µM. 25% of 1,500 active. AID 540329, 2011;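 active = substances whose mean melting-temperature shift, as a percentage of the reference inhibitor's shift, reaches about 5.3%, limit read from the data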
DNMT1 inh conf – DNMT1 methyltransferase inhibitor retest, confirmation, biochemical, molecular beacon, fluorescence, single concentration | shares compounds with DNMT1 block | DNMT1 molecular beacon HinP1I cleavage | inhibition, % at 10 µM | 8% of 2,300 active;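 active = average inhibition of at least 30% in the single-concentration confirmation test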
Beacon interf – counter-screen for DNMT1 inhibitors: spectral interference | shares compounds with DNMT1 block | DNMT1 molecular beacon spectral interference counterscreen, fluorescence 485/520 | activation (fluorescence interference), % at 10 µM | 1% of 2,300 active | AID 602387;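 active = activation of at least 30% at 10 µM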;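 note: DNMT1 catalytic domain with a HinP1I cleavage step and a FAM/dabcyl DNA beacon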
STEP conf – STEP phosphatase inhibitor hit confirmation, biochemical, fluorescence intensity, single concentration; shares compounds with STEP block; recombinant STEP, OMFP fluorogenic substrate; inhibition, % at 20 µM; 32% of 520 active; AID 623866, 2012; call rule not given here
Of the large screens only hits and unclear results are named; the others gave an inactive call (follow-up assays come after a bar, where shown).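 Rule for the calls, unless noted: active = inhibition of at least 30% at 20 µM; inactive = the rest.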

CCc1c(C)nc2cc(-c3ccc(Cl)cc3)[nH]n2c1=O	none
O=C1NC2c3c(I)sc(I)c3C(=O)C2O1 (centres undefined)	none
CCOc1ccc(/C=N/NC(=O)c2cc3c(OC)cccc3[nH]2)cc1	STEP block 89, DNMT1 block 83, Scp-1 inhibitor 79 | Scp1 confirm 58 | MG interference inactive | Scp1 DSF 6.4 | DNMT1 inh conf inactive | Beacon interf inactive | STEP conf 41
Cc1cc(=O)oc2cc(NC(=O)c3cccc(F)c3)ccc12	STEP block 91, DNMT1 block 58, Scp-1 inhibitor 63 | Scp1 confirm 35 | MG interference inactive | Scp1 DSF inactive | DNMT1 inh conf inactive | Beacon interf inactive | STEP conf inactive
CC1C(=O)Nc2ccc(S(=O)(=O)NCc3ccc(Cl)cc3)cc2NC1=O (centres undefined)	none | Scp1 confirm inactive | MG interference inactive
CCCn1cnc2c(SCc3ccccc3Cl)nc(N)nc21	none
O=C(CCl)Nc1nc(-c2ccco2)c(-c2ccco2)s1	none
COc1cc(/C=C(\CC(=O)O)c2nc3ccccc3s2)ccc1OCC(=O)Nc1ccccc1F	none
C=CCOc1cccc(/C=C\c2nc(O)c([N+](=O)[O-])c(=O)[nH]2)c1	none
COc1ccc(-c2cc(C(=O)Nc3nc4c(C)cccc4s3)c3ccccc3n2)cc1OC	none
Cc1cc(N)n(-c2ccc(Oc3ccccc3)c(S(=O)(=O)O)c2)n1	STEP block 43, Scp-1 inhibitor 75 | Scp1 confirm 60 | MG interference inactive | Scp1 DSF inactive | DNMT1 inh conf inactive | Beacon interf inactive | STEP conf inactive
COc1cc(/C=C(\C#N)C(=O)Nc2cccc(C(=O)O)c2)ccc1OCc1ccc(C)cc1	STEP block 61, Scp-1 inhibitor 86 | Scp1 confirm 72 | MG interference inactive | Scp1 DSF inactive | STEP conf inactive
O=c1c(C=Nc2ccc(Cl)cc2)c[nH]n1-c1cccc(Cl)n1	STEP block 79, LMPTP inh 62, DNMT1 block 75, Scp-1 inhibitor 102 | Scp1 confirm 99 | MG interference inactive | Scp1 DSF inactive | DNMT1 inh conf inactive | Beacon interf inactive | STEP conf inactive
COC(=O)c1ccc(C(=O)Nc2ccc3c(c2)C(=O)NC3=O)cc1	STEP block 94, SUMO1 PPI mod 95, Scp-1 inhibitor 75 (not shown: Rpn11 inh) | Scp1 confirm 47 | MG interference inactive | Scp1 DSF 6.0 | STEP conf inactive
